In ChEMBL document CHEMBL2380254, “Optimization of tocotrienols as antiproliferative and antimigratory leads” (Eur J Med Chem, 2013):

Experiments:
[1] = tested on: SF-539; test: Growth inhibition of human SF539 cells assessed as cell growth at 10 uM after 48 hrs by sulforhodamine B assay; format: functional; conditions: SF-539, 48 h, read-out: Activity
Summary of the method: (§1)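 Single-dose NCI-60 screen: adherent cells in RPMI 1640 with 5% FBS were exposed to 10 µM for 48 h at 37 °C after a 24 h preincubation. They were fixed in situ with cold TCA (10% final), stained with 0.4% SRB in 1% acetic acid, solubilized in 10 mM Tris base, and read at 515 nm. Percent growth was taken relative to time-zero and control plates.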

[2] = tested on: HOP-62; test: Growth inhibition of human HOP62 cells assessed as cell growth at 10 uM after 48 hrs by sulforhodamine B assay; format: functional; conditions: HOP-62, 48 h, read-out: Activity
Summary of the method: (§2)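 NCI-60 single-dose screen at 10 µM: cells in RPMI 1640 with 5% FBS, preincubated 24 h, then exposed 48 h at 37 °C. TCA fixation (16% final for suspension cells), SRB staining, absorbance 515 nm. Percent growth relative to time-zero and untreated control plates; negative values indicate cell kill.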

[3] = tested on: SNB-19; test: Growth inhibition of human SNB19 cells assessed as cell growth at 10 uM after 48 hrs by sulforhodamine B assay; format: functional; conditions: SNB-19, 48 h, read-out: Activity
Summary of the method: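 Single-dose NCI-60 test at 10 µM. Cells were grown in RPMI 1640 with 5% FBS and 2 mM L-glutamine, preincubated 24 h, with T0 plates TCA-fixed. Exposure was 48 h at 37 °C, 5% CO2. Cells were fixed with cold TCA (final 10%, 4 °C, 60 min), stained with SRB and read at 515 nm. Percent growth was taken relative to T0 and untreated control; negative values denote cell kill.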

[4] = tested on: MOLT-4; test: Growth inhibition of human MOLT4 cells assessed as cell growth at 10 uM after 48 hrs by sulforhodamine B assay; format: functional; conditions: MOLT-4, 48 h, read-out: Activity
Summary of the method: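 Single 10 µM dose applied to suspension cells in RPMI 1640 with 5% FBS and 2 mM L-glutamine for 48 h at 37 °C. Settled cells were fixed with 80% TCA (16% final), stained with SRB, and read at 515 nm. Percent growth was calculated against time-zero and untreated control optical densities.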

[5] = tested on: IGROV-1; test: Growth inhibition of human IGROV1 cells after 48 hrs by sulforhodamine B assay; format: functional; conditions: IGROV-1, 48 h
Summary of the method: (§3)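 NCI-60 screen: cells in RPMI 1640 with 5% FBS and 2 mM glutamine, 5000–40,000 cells/well, preincubated 24 h. Five concentrations (10-fold dilutions; 100 to 0.001 µM) applied for 48 h at 37 °C. TCA fixation, SRB stain, absorbance at 515 nm. Time-zero plates included; GI50 where 100×(T−T0)/(C−T0)=50.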

[6] = tested on: U-251; test: Growth inhibition of human U251 cells after 48 hrs by sulforhodamine B assay; format: functional; conditions: U-251, 48 h
Summary of the method: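 NCI-60 five-dose screen. Cells were grown in RPMI 1640 with 5% FBS and 2 mM L-glutamine, plated at 5000–40,000 cells/well and incubated 24 h before dosing, with T0 plates TCA-fixed. DMSO stocks were diluted to doses of […] and exposed 48 h at 37 °C, 5% CO2. Cells were fixed with cold TCA (final 10%, 60 min, 4 °C), stained with 0.4% SRB in 1% acetic acid for 10 min, solubilized in 10 mM trizma base and read at 515 nm. GI50 is where 100×(T−T0)/(C−T0)=50.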

[7] = tested on: COLO 205; test: Growth inhibition of human COLO205 cells after 48 hrs by sulforhodamine B assay; format: functional; conditions: COLO 205, 48 h; summary of the method: as §3
[8] = tested on: NCI-H322M; test: Growth inhibition of human NCI-H322M cells after 48 hrs by sulforhodamine B assay; format: functional
Summary of the method: (§4)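 NCI-60 panel cells grown in RPMI 1640 with 5% FBS and 2 mM L-glutamine, seeded at 5000–40,000 cells/well and preincubated 24 h. Five 10-fold dilutions (0.001–100 µM) from DMSO stocks were added for 48 h at 37 °C. Adherent cells were fixed with cold TCA (10% final) for 60 min at 4 °C, stained with 0.4% SRB, and read at 515 nm. GI50 was set where 100×(T−T0)/(C−T0)=50.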

[9] = tested on: DU-145; test: Growth inhibition of human DU145 cells after 48 hrs by sulforhodamine B assay; format: functional; conditions: DU-145, 48 h; summary of the method: as §3
[10] = tested on: CAKI-1; test: Growth inhibition of human CAKI-1 cells assessed as cell growth at 10 uM after 48 hrs by sulforhodamine B assay; format: functional; conditions: CAKI-1, 48 h, read-out: Activity; summary of the method: as §2
[11] = tested on: MDA-MB-468; test: Growth inhibition of human MDA-MB-468 cells assessed as cell growth at 10 uM after 48 hrs by sulforhodamine B assay; format: functional; conditions: MDA-MB-468, 48 h, read-out: Activity; summary of the method: as §1
[12] = tested on: COLO 205; test: Growth inhibition of human COLO205 cells assessed as cell growth at 10 uM after 48 hrs by sulforhodamine B assay; format: functional; conditions: COLO 205, 48 h, read-out: Activity; summary of the method: as §2
[13] = tested on: HL-60(TB); test: Growth inhibition of human HL-60(TB) cells assessed as cell growth at 10 uM after 48 hrs by sulforhodamine B assay; format: functional; conditions: HL-60, 48 h, read-out: Activity
Summary of the method: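 NCI-60 single-dose screen run at 10 µM on HL-60(TB) suspension cells in RPMI 1640 with 5% FBS and 2 mM L-glutamine. Cells were preincubated for 24 h, with a time-zero plate fixed then. Exposure lasted 48 h at 37 °C. Settled cells were fixed with TCA (16% final), stained with SRB and read at 515 nm. Percent growth is relative to control and T0.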

[14] = tested on: SF-295; test: Growth inhibition of human SF295 cells after 48 hrs by sulforhodamine B assay; format: functional; conditions: SF-295, 48 h; summary of the method: as §4
[15] = tested on: NCI-H460; test: Growth inhibition of human NCI-H460 cells after 48 hrs by sulforhodamine B assay; format: functional; conditions: NCI-H460, 48 h; summary of the method: as §4
[16] = Antiproliferative activity against mouse +SA cells by MTT assay; format: functional, cell-based; conditions: +SA cell
Summary of the method: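 Mouse +SA mammary epithelial cells in serum-free DMEM/F12 with BSA, transferrin, insulin and EGF. Compounds from DMSO stock conjugated to BSA (overnight, 37 °C); 0–40 µM, final DMSO <0.1%. MTT 0.42 mg/mL for 4 h at 37 °C, isopropanol solubilization, OD 570 nm. Cell number from a standard curve; IC50 by non-linear regression.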

[17] = tested on: SF-268; test: Growth inhibition of human SF268 cells after 48 hrs by sulforhodamine B assay; format: functional; conditions: SF-268, 48 h; summary of the method: as §4
[18] = tested on: SF-539; test: Growth inhibition of human SF539 cells after 48 hrs by sulforhodamine B assay; format: functional; conditions: SF-539, 48 h; summary of the method: as §4
[19] = tested on: NCI-H226; test: Growth inhibition of human NCI-H226 cells after 48 hrs by sulforhodamine B assay; format: functional; conditions: NCI-H226, 48 h; summary of the method: as §4
[20] = tested on: A498; test: Growth inhibition of human A498 cells after 48 hrs by sulforhodamine B assay; format: functional; conditions: A498, 48 h; summary of the method: as §3
[21] = tested on: BT-549; test: Growth inhibition of human BT549 cells assessed as cell growth at 10 uM after 48 hrs by sulforhodamine B assay; format: functional; conditions: BT-549, 48 h, read-out: Activity; summary of the method: as §2

Compound | growth at 10 µM [1] [%] | growth at 10 µM [2] [%] | growth at 10 µM [3] [%] | growth at 10 µM [4] [%] | GI50 [5] [µM] | GI50 [6] [nM] | GI50 [7] [nM] | GI50 [8] [µM] | GI50 [9] [µM] | growth at 10 µM [10] [%] | growth at 10 µM [11] [%] | growth at 10 µM [12] [%] | growth at 10 µM [13] [%] | GI50 [14] [nM] | GI50 [15] [nM] | IC50 [16] [nM] | GI50 [17] [µM] | GI50 [18] [µM] | GI50 [19] [µM] | GI50 [20] [µM] | other results
CC(C)=CCC/C(C)=C/CC/C(C)=C/CC[C@]1(C)CCc2c3c(cc(C)c2O1)OCN(CCCCCCCCO)C3 | -94.4 | -99 | -74.6 | -58.6 | 1.34 | 544 | 886 | 5.13 | 1.08 | -79.7 | -90.7 | -94.5 | -57.3 | 1020 | 710 | 790 | 4.14 | 1.28 | 5.17 | 4.71 | 
CC(C)=CCC/C(C)=C/CC/C(C)=C/CC[C@]1(C)CCc2c3c(c(C)c(C)c2O1)OCN(CCCCO)C3 | 69.6 | 75 | 71.3 | 35.8 | 6.53 | 1550 | 2090 | > 10 | 6.55 | 70.1 | 57 | -16 | 72.2 | 2080 | 1940 | 2200 | > 10 | > 10 | > 10 | > 10 | growth at 10 µM [21]: 104%
CC(C)=CCC/C(C)=C/CC/C(C)=C/CC[C@]1(C)CCc2c3c(cc(C)c2O1)OCN(C1CCN(Cc2ccccc2)CC1)C3 | 80.6 | 111 | 68.2 |  | 1.56 | 1510 | 2000 | 1.85 | 1.89 | 75.3 | 0.33 | -36.5 | -18.9 | 1880 | 618 | 800 | 1.67 | 1.83 | 2.21 | 1.31 | growth at 10 µM [21]: 109%
CC(C)=CCC/C(C)=C/CC/C(C)=C/CC[C@]1(C)CCc2c3c(cc(C)c2O1)OCN(CCCCCCO)C3 | 28.3 | -94.5 | -6.48 | -42.9 | 1.28 | 536 | 717 | 3.75 | 1 | -72.8 | -84.5 | -79.6 | -24.5 | 602 | 692 | 1300 | 1.18 | 2.37 | 5.27 | 4.88 | growth at 10 µM [21]: 41.6%
CC(C)=CCC/C(C)=C/CC/C(C)=C/CC[C@]1(C)CCc2c3c(c(C)c(C)c2O1)OCN(CCCCCCO)C3 | 66.1 | -23.3 | 18.1 | -18.4 | 2.69 | 2730 | 2830 | 2.71 | 2.96 | 47 | -46.7 | 31.8 | 65.9 | 2970 | 3150 | 2100 | 2.81 | 3.15 | 2.81 | 2.59 | growth at 10 µM [21]: 119%
CC(C)=CCC/C(C)=C/CC/C(C)=C/CC[C@]1(C)CCc2c3c(cc(C)c2O1)OCN(CCCCCO)C3 | 95 | 20.6 | 82 | -1.68 | 6.18 | 5710 | 3390 | 6.35 | 6.28 | 74.4 | 43 | 3.96 | 58.3 | 6120 | 5180 | 700 | 7.13 | 6.26 | 6.19 | 5.76 | growth at 10 µM [21]: 110%
CC(C)=CCC/C(C)=C/CC/C(C)=C/CC[C@]1(C)CCc2c3c(cc(C)c2O1)OCN(CCc1ccc(O)cc1)C3 | 94.1 | -31.3 | 92.1 | -3.07 | 4.34 | 4320 | 958 | 6.2 | 5.75 | 70.3 | -44.6 | -69.9 | 31.2 | 6220 | 1120 | 910 | 6.17 | 6.41 | 5.4 | 6.21 | growth at 10 µM [21]: 105%
CC(C)=CCC/C(C)=C/CC/C(C)=C/CC[C@]1(C)CCc2c3c(cc(C)c2O1)OCN(CCCCO)C3 | 27.4 | -84.5 | -28.3 | -35.3 | 14.8 | 6640 | 3050 | 17.2 | 16.7 | 34 | -63.2 | -76.8 | -2.37 | 18200 | 6180 | 1800 | 17.7 | 19.1 | 15.3 | 14.8 | growth at 10 µM [21]: 88.2%
